Legend:
[1] = Cytotoxicity against human MCF7/ADR cells after 72 hrs; assay type: functional, cell-based; settings: NCI/ADR-RES
MCF7 = assay: Cytotoxicity against human MCF7 cells after 72 hrs; assay type: functional, cell-based; settings: MCF7, 72 h
Tubulin (Homo sapiens) = Tubulin (Homo sapiens) (UniProt P68371+Q9H4B7+P0DPH7+P68366+Q13509+Q71U36+P04350+Q3ZCM7+P07437+P68363+Q9BQE3+Q6PEY2+Q13885+Q9BVA1+Q9BUF5); assay: Inhibition of tubulin polymerization (unknown origin) at 5 uM; assay type: protein-complex assay
How it was run: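 Tubulin came from fresh animal brain (species not given), homogenized in cold MES buffer and purified through repeated cold (4 °C) and warm 105,000 g centrifugation cycles, then diluted to 2 mg/mL in MES. Cold tubulin was mixed with ATPNa2 (40 mmol/L stock) and compound. Polymerization was followed as OD350 every 3 min at 37 °C for 30 min.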

SMILES	IC50 [1] [µM]	IC50 (MCF7) [µM]	inhibition (Tubulin (Homo sapiens)) [%]
C/C1=C\C[C@@H](/C(C)=C/c2csc(C)n2)OC(=O)C[C@H](O)C(C)(C)C(=O)[C@H](C)[C@@H](O)[C@@H](C)[C@@H](C)CC1	> 100	93.4	
C/C1=C\C[C@@H](/C(C)=C/c2csc(C)n2)OC(=O)C[C@H](O)C(C)(C)C(=O)[C@H](C)[C@@H](O)[C@@H](C)[C@H](C)CC1	7.3	7.7	
C/C1=C/C[C@@H](/C(C)=C/c2csc(C)n2)OC(=O)C[C@H](O)C(C)(C)C(=O)[C@H](C)[C@@H](O)[C@@H](C)CCC1 [EPOTHILONE D]	0.01	0.014	43.3
C/C1=C/C[C@@H](/C(C)=C/c2csc(C)n2)OC(=O)C[C@H](O)C(C)(C)C(=O)[C@H](C)[C@@H](O)[C@@H](C)[C@@H](C)CC1		35.4	8.5
C/C1=C/C[C@@H](/C(C)=C/c2csc(C)n2)OC(=O)C[C@H](O)C(C)(C)C(=O)[C@H](C)[C@@H](O)[C@@H](C)[C@H](C)CC1	0.51	0.99	15.7
